Experimental data taken from ChEMBL document CHEMBL1144306, “1-Hydroxyalkyl-3-phenylthioureas as novel HDL-elevating agents” (2005).

Legend:
Type in all cases: functional
[1] = test system: Rattus norvegicus; assay: Effect on level of apolipoprotein (Apo) AI (relative to untreated control) in cholesterol fed-male rats at 42 mg/kg/day
Method in brief: (§1)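 Six male Sprague–Dawley rats per group, fed a cholic acid/cholesterol-supplemented diet, received compound in the diet ad libitum for eight days. Serum Apo A–I was measured by SDS-PAGE or by rat competition ELISA and reported as % change versus untreated controls (p < 0.05). Gemfibrozil was the internal positive control in each study.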

[2] = test system: Rattus norvegicus; assay: Effect on level of triglyceride in (relative to untreated control) in cholesterol fed-male rats at 42 mg/kg/day
Method in brief: (§2)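 Serum triglycerides were measured in groups of six male Sprague–Dawley rats on a cholic acid/cholesterol-supplemented diet. Compound was dosed in the diet, ad libitum, for eight days. Results are % change relative to untreated controls, with significance at p < 0.05.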

[3] = test system: Rattus norvegicus; assay: Effect on change in body weight gain (relative to untreated control) in cholesterol fed-male rats at 42 mg/kg/day
Method in brief: (§3)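 Male Sprague–Dawley rats, six per group, on a cholic acid- and cholesterol-supplemented diet. Compounds were mixed into the diet and given ad libitum for eight days. Change in body weight gain is expressed as a percentage of untreated controls. Significance was set at p < 0.05 versus untreated controls.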

[4] = test system: Rattus norvegicus; assay: Effect on level of total cholesterol (relative to untreated control) in cholesterol fed-male rats at 42 mg/kg/day
Method in brief: (§4)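 Male Sprague–Dawley rats (groups of six) fed a cholic acid- and cholesterol-supplemented diet; compound mixed into the diet, given ad libitum for eight days. Lipoproteins were separated by ultracentrifugation, and cholesterol was measured by an enzymatic colorimetric method. Results are % change versus untreated controls, with significance at p < 0.05.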

[5] = test system: Rattus norvegicus; assay: Effect on level of high density lipoprotein cholesterol (relative to untreated control) in cholesterol fed-male rats at 42 mg/kg/day
Method in brief: (§5)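 Cholic acid/cholesterol-fed male Sprague–Dawley rats (n = 6 per group) were dosed via diet ad libitum for eight days. Lipoproteins were separated by ultracentrifugation and HDL cholesterol was quantified by an enzymatic colorimetric method. Values are % change relative to untreated controls, with significance at p < 0.05. Gemfibrozil was the internal positive control.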

[6] = test system: Rattus norvegicus; assay: Effect on level of high density lipoprotein cholesterol (relative to untreated control) in cholesterol fed-male rats at 74 mg/kg/day; method in brief: as §4
[7] = test system: Rattus norvegicus; assay: Effect on level of triglyceride in (relative to untreated control) in cholesterol fed-male rats at 74 mg/kg/day; method in brief: as §2
[8] = test system: Rattus norvegicus; assay: Effect on level of total cholesterol (relative to untreated control) in cholesterol fed-male rats at 74 mg/kg/day; method in brief: as §4
[9] = test system: Rattus norvegicus; assay: Effect on change in body weight gain (relative to untreated control) in cholesterol fed-male rats at 74 mg/kg/day; method in brief: as §3
[10] = test system: Rattus norvegicus; assay: Effect on level of apolipoprotein (Apo) AI (relative to untreated control) in cholesterol fed-male rats at 74 mg/kg/day; method in brief: as §1
[11] = test system: Rattus norvegicus; assay: Effect on change in body weight gain (relative to untreated control) in cholesterol fed-male rats at 50 mg/kg/day; method in brief: as §3
[12] = test system: Rattus norvegicus; assay: Effect on level of total cholesterol (relative to untreated control) in cholesterol fed-male rats at 50 mg/kg/day; method in brief: as §4
[13] = test system: Rattus norvegicus; assay: Effect on level of high density lipoprotein cholesterol (relative to untreated control) in cholesterol fed-male rats at 50 mg/kg/day; method in brief: as §5
[14] = test system: Rattus norvegicus; assay: Effect on level of apolipoprotein (Apo) AI (relative to untreated control) in cholesterol fed-male rats at 50 mg/kg/day; method in brief: as §1
[15] = test system: Rattus norvegicus; assay: Effect on level of triglyceride in (relative to untreated control) in cholesterol fed-male rats at 50 mg/kg/day; method in brief: as §2
[16] = test system: Rattus norvegicus; assay: Effect on change in body weight gain (relative to untreated control) in cholesterol fed-male rats at 68 mg/kg/day; method in brief: as §3
[17] = test system: Rattus norvegicus; assay: Effect on level of apolipoprotein (Apo) AI (relative to untreated control) in cholesterol fed-male rats at 68 mg/kg/day; method in brief: as §1
[18] = test system: Rattus norvegicus; assay: Effect on level of total cholesterol (relative to untreated control) in cholesterol fed-male rats at 68 mg/kg/day; method in brief: as §4
[19] = test system: Rattus norvegicus; assay: Effect on level of high density lipoprotein cholesterol (relative to untreated control) in cholesterol fed-male rats at 68 mg/kg/day; method in brief: as §4
[20] = test system: Rattus norvegicus; assay: Effect on level of triglyceride in (relative to untreated control) in cholesterol fed-male rats at 68 mg/kg/day; method in brief: as §2
[21] = test system: Rattus norvegicus; assay: Effect on change in body weight gain (relative to untreated control) in cholesterol fed-male rats at 36 mg/kg/day; method in brief: as §3
[22] = test system: Rattus norvegicus; assay: Effect on level of apolipoprotein (Apo) AI (relative to untreated control) in cholesterol fed-male rats at 36 mg/kg/day; method in brief: as §1
[23] = test system: Rattus norvegicus; assay: Effect on level of total cholesterol (relative to untreated control) in cholesterol fed-male rats at 36 mg/kg/day; method in brief: as §4
[24] = test system: Rattus norvegicus; assay: Effect on level of high density lipoprotein cholesterol (relative to untreated control) in cholesterol fed-male rats at 36 mg/kg/day; method in brief: as §5
[25] = test system: Rattus norvegicus; assay: Effect on level of triglyceride in (relative to untreated control) in cholesterol fed-male rats at 36 mg/kg/day; method in brief: as §2
[26] = test system: Rattus norvegicus; assay: Effect on change in body weight gain (relative to untreated control) in cholesterol fed-male rats at 51 mg/kg/day; method in brief: as §3
[27] = test system: Rattus norvegicus; assay: Effect on level of high density lipoprotein cholesterol (relative to untreated control) in cholesterol fed-male rats at 51 mg/kg/day; method in brief: as §5
[28] = test system: Rattus norvegicus; assay: Effect on level of triglyceride in (relative to untreated control) in cholesterol fed-male rats at 51 mg/kg/day; method in brief: as §2
[29] = test system: Rattus norvegicus; assay: Effect on level of total cholesterol (relative to untreated control) in cholesterol fed-male rats at 51 mg/kg/day; method in brief: as §4
[30] = test system: Rattus norvegicus; assay: Effect on level of apolipoprotein (Apo) AI (relative to untreated control) in cholesterol fed-male rats at 51 mg/kg/day; method in brief: as §1
[31] = test system: Rattus norvegicus; assay: Effect on level of total cholesterol (relative to untreated control) in cholesterol fed-male rats at 67 mg/kg/day; method in brief: as §4
[32] = test system: Rattus norvegicus; assay: Effect on change in body weight gain (relative to untreated control) in cholesterol fed-male rats at 67 mg/kg/day; method in brief: as §3
[33] = test system: Rattus norvegicus; assay: Effect on level of triglyceride in (relative to untreated control) in cholesterol fed-male rats at 67 mg/kg/day; method in brief: as §2
[34] = test system: Rattus norvegicus; assay: Effect on level of apolipoprotein (Apo) AI (relative to untreated control) in cholesterol fed-male rats at 67 mg/kg/day; method in brief: as §1
[35] = test system: Rattus norvegicus; assay: Effect on level of high density lipoprotein cholesterol (relative to untreated control) in cholesterol fed-male rats at 67 mg/kg/day; method in brief: as §4

## Cc1cc(Cl)ccc1/N=C(\S)NCCO
[1]
  Activity: 18%
[2]
  Activity: -8%
[3]
  Activity: -229%
[4]
  Activity: 17%
[5]
  Activity: 53%

## Cc1ccc(N/C(S)=N/CCO)cc1Cl
[6]
  Activity: 72%
[7]
  Activity: -15%
[8]
  Activity: 15%
[9]
  Activity: -77%
[10]
  Activity: -5%

## Cc1ccc(C)c(OCCCC(C)(C)C(=O)O)c1 [GEMFIBROZIL]
[11]
  Activity: 2%
[12]
  Activity: -23%
[13]
  Activity: 104%
[14]
  Activity: 54%
[15]
  Activity: -29%

## Cc1ccc(Cl)cc1N/C(S)=N/C[C@H](C)O
[16]
  Activity: -68%
[17]
  Activity: 8%
[18]
  Activity: 30%
[19]
  Activity: 33%
[20]
  Activity: -75%

## OCC/N=C(\S)Nc1cc(Cl)ccc1Cl
[16]
  Activity: -66%
[17]
  Activity: 36%
[18]
  Activity: 21%
[19]
  Activity: 71%
[20]
  Activity: -13%

## COCC/N=C(\S)Nc1cc(Cl)ccc1C
[21]
  Activity: -3%
[22]
  Activity: 33%
[23]
  Activity: 20%
[24]
  Activity: 30%
[25]
  Activity: -47%

## Cc1ccc(Cl)cc1/N=C(\S)NCCCO
[6]
  Activity: 82%
[7]
  Activity: -80%
[8]
  Activity: 3%
[9]
  Activity: -63%
[10]
  Activity: 24%

## Cc1ccccc1/N=C(\S)NCCO
[26]
  Activity: -138%
[27]
  Activity: 3%
[28]
  Activity: -51%
[29]
  Activity: 66%
[30]
  Activity: -18%

## Cc1ccc(Cl)cc1/N=C(\S)NCCS
[21]
  Activity: -20%
[22]
  Activity: 10%
[23]
  Activity: 8%
[24]
  Activity: 25%
[25]
  Activity: -3%

## Cc1c(Cl)cccc1/N=C(\S)NCCO
[31]
  Activity: 10%
[32]
  Activity: -56%
[33]
  Activity: -16%
[34]
  Activity: 27%
[35]
  Activity: 63%
